The source made the active and inactive calls. The calls are words filed in the database; no cut-off is given here.
What was measured:
[1] = molecular target: T1, Nuclear receptor subfamily 4immunitygroup A member 1 (Homo sapiens, UniProt P22736); assay: Agonist activity at nuclear orphan receptor Nur77 in human BGC823 cells bearing beta-galactosidase expression vector assessed as transcriptional activation of thyroid receptor reporter gene after 12 hrs by luciferase assay; assay type: functional, cell-based; settings: BGC-823
T1 sequence (P22736 whole entry): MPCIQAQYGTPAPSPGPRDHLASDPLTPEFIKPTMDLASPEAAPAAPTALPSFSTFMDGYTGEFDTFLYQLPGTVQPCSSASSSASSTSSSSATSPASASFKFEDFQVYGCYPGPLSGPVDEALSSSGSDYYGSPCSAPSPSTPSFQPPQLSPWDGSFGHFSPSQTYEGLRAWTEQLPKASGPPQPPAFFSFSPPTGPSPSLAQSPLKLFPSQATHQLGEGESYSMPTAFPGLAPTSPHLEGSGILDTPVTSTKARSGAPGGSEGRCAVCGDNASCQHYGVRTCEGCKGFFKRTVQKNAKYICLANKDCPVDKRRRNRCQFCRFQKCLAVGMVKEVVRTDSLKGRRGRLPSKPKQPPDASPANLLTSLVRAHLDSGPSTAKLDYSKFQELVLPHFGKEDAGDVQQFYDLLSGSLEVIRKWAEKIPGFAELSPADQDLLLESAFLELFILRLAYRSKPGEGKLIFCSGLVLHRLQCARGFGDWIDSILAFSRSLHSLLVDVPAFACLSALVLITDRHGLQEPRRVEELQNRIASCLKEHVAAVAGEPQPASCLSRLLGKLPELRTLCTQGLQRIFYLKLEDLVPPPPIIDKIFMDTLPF

Mus musculus = assay: Increase in blood glucose level in Nr4a1 deficient mouse C57BL/6 at 50 mg/kg, ip within 30 mins; assay type: functional; settings: route intraperitoneal
Outline: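 C57BL/6 mice (wild-type or Nr4a1-/-, six weeks old) fasted 16 h with water, then given 50 mg kg-1 intraperitoneally. DMSO (50 μl) or injection without vehicle served as controls. Tail-vein blood glucose was read by glucometer at 15, 30, 60, 90, 120, 180 and 300 min. Means ± s.e.m.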

L02 = assay: Antiproliferative activity against human HL7702 cells assessed as number of viable cells after 72 hrs by MTT assay; assay type: functional, cell-based
[2] = molecular target: T1, Nuclear receptor subfamily 4immunitygroup A member 1; assay: Binding affinity to NuR77-LBD receptor expressed in human BGC823 cells; assay type: cell-based, BGC-823
BGC-823 = assay: Antitumor activity against human BGC823 cells expressing si-Nur77 xenografted in athymic nude mouse BALB/c assessed as apoptotic cells by TUNEL assay; assay type: functional
Outline: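 Tumors from the subcutaneous BGC-823 xenograft nude mice (wild-type, si-Nur77 or si-Ctrl cells; Csn-B 13 mg kg-1 ip twice weekly or DMSO for 4 weeks) were sectioned and apoptotic cells detected by TUNEL assay.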

## CCCCCCCC(=O)c1c(O)cc(O)cc1CC(=O)OCC [CYTOSPORONE B]
[1]
  Activity: inactive
Mus musculus
  Activity: 5.8 mM
L02
  inhibition: Active
[2]
  Kd: 1.51 µM
BGC-823
  Activity: Active

— ChEMBL document CHEMBL1221214, “Cytosporone B is an agonist for nuclear orphan receptor Nur77” (Nat Chem Biol, 2008)
